From ChEMBL document CHEMBL1126809, “Effects of solvation on the ionization and conformation of raclopride and other antidopaminergic 6-methoxysalicylamides: insight into the pharmacophore” (J Med Chem, 1993)

Assays:
[1] = Dissociation constants determined by potentiometry at 25 degree celsius (phenolic group); assay type: physicochemical
In short: (§1)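 Potentiometric titration at 25 ± 1 °C with ionic strength held at 0.1 M by KCl. Excess HCl added, then back-titrated with 0.01 N NaOH. Curves run in triplicate. pKa derived by non-logarithmic linearization of the titration curve, corrected for dilution during titration.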

[2] = Dissociation constants determined by potentiometry at 25 degree celsius (Amino group); assay type: physicochemical; in short: as §1
[3] = The isoelectric point (pI) as the arithmetic mean of pKa1 and pKa2; assay type: physicochemical
[4] = Percent of zwitter ion formed, was determined at pH 7.4; assay type: ADME

PKa1 [1] | PKa2 [2] | pI [3] | Z [4] | Structure (SMILES)
6.93 | 9.67 | 8.3 | 74% | CCc1cc(Cl)c(OC)c(C(=O)NC[C@@H]2CCCN2CC)c1O [ETICLOPRIDE]
5.96 | 9.12 | 7.54 | 95% | COc1c(Cl)cc(Cl)c(O)c1C(=O)NC1CCN(C)CC1
6.88 | 9.6 | 8.24 | 76% | CCc1cc(Cl)c(O)c(C(=O)NC[C@@H]2CCCN2CC)c1OC
5.81 | 9.21 | 7.51 | 96% | CCN1CCC[C@H]1CNC(=O)c1c(O)c(Cl)cc(Cl)c1OC [RACLOPRIDE]
5.94 | 9.18 | 7.56 | 95% | CCN1CCC[C@H]1CNC(=O)c1c(O)c(Br)cc(Br)c1OC
5.81 | 9.16 | 7.49 | 96% | CCN1CCC[C@H]1CNC(=O)c1c(OC)ccc([N+](=O)[O-])c1O

Further lines, the compound ahead of its results:

Structure (SMILES) | PKa1 [1] | PKa2 [2] | pI [3] | Z [4]
CCc1cc(CC)c(OC)c(C(=O)NC[C@@H]2CCCN2CC)c1O | 7.28 | 9.55 | 8.42 | 56%
CCN1CCC[C@H]1CNC(=O)c1c(O)cccc1OC | 8.7 | 9.56 | 9.13 | 5%
CCN1CCC[C@H]1CNC(=O)c1c(OC)ccc(Cl)c1O | 7.13 | 9.66 | 8.4 | 65%
CCc1ccc(OC)c(C(=O)NC[C@@H]2CCCN2CC)c1O | 8.71 | 9.57 | 9.14 | 5%
